From ChEMBL document CHEMBL2069277, “Small molecules that regulate zymosan phagocytosis of macrophage through deactivation of Rho GTPases” (Bioorg Med Chem, 2012)
Calls of active or inactive are those of the source. No cut-off for these calls is given here.

What was measured:
RAW264.7 [1] = assay: Inhibition of zymosan phagocytosis in mouse RAW264.7 cells at 10 uM preincubated before zymosan addition by flow cytometry; assay type: functional, cell-based
Method in brief: (§1)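 CD11b+ peritoneal macrophages (4 × 10^6/well) or RAW264.7 cells (2 × 10^6/well) were adhered 2 h and pretreated 30 min (5, 10, 20 µM; screen at 10 µM). Cells were scraped, washed, and incubated with FITC-zymosan (5 particles/cell) for 1 h at 37 °C. After washing, uptake was read by flow cytometry as a phagocytic index relative to untreated cells. Cytochalasin D 5 µM was the control.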

RAW264.7 [2] = assay: Inhibition of zymosan phagocytosis in mouse RAW264.7 cells preincubated before zymosan addition by flow cytometry; assay type: functional, cell-based; method in brief: as §1
[3] = tested on: Peritoneal macrophage cell; assay: Inhibition of zymosan phagocytosis in C57BL/6 mouse CD11b(+) peritoneal macrophages preincubated before zymosan addition by flow cytometry; assay type: functional, cell-based; method in brief: as §1
RAW264.7 [4] = assay: Reduction in GTP-bound Rac1 protein expression in mouse RAW264.7 cells at 20 uM preincubated for 20 mins before zymosan exposure for 15 mins by Western blot based pull down assay; assay type: functional, cell-based
Method in brief: (§2)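 RAW264.7 cells were pretreated with 20 µM (20 min for Rac1 and Rac2; 5 min for Cdc42), then given zymosan 200 µg/ml for 15 min. GTP-bound Rac1, Rac2 and Cdc42 were pulled down with an active pull-down kit and western blotted. Bands were quantified by densitometry and normalized to β-actin.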

[5] = Toxicity in zymosan-induced C57BL/6 mouse CD11b(+) peritoneal macrophages at 5 to 20 uM preincubated before zymosan addition; assay type: cell-based; settings: peritoneal macrophage cell
[6] = tested on: Peritoneal macrophage cell; assay: Effect on TLR1 mRNA expression in C57BL/6 mouse CD11b(+) peritoneal macrophages at 20 uM preincubated for 30 mins before zymosan exposure for 6 hrs by real-time PCR
RAW264.7 [7] = assay: Reduction in GTP-bound Rac2 protein expression in mouse RAW264.7 cells at 20 uM preincubated for 20 mins before zymosan exposure for 15 mins by Western blot based pull down assay; assay type: functional, cell-based; method in brief: as §2
RAW264.7 [8] = assay: Toxicity in zymosan-induced mouse RAW264.7 cells at 5 to 20 uM preincubated before zymosan addition; assay type: cell-based; settings: raw264.7, 20 µM
[9] = tested on: Peritoneal macrophage cell; assay: Effect on TLR6 mRNA expression in C57BL/6 mouse CD11b(+) peritoneal macrophages at 20 uM preincubated for 30 mins before zymosan exposure for 6 hrs by real-time PCR
RAW264.7 [10] = assay: Reduction in GTP-bound Cdc42 protein expression in mouse RAW264.7 cells at 20 uM preincubated for 5 mins before zymosan exposure for 15 mins by Western blot based pull down assay; assay type: functional, cell-based; method in brief: as §2
[11] = tested on: Peritoneal macrophage cell; assay: Effect on Dectin-1 mRNA expression in C57BL/6 mouse CD11b(+) peritoneal macrophages at 20 uM preincubated for 30 mins before zymosan exposure for 6 hrs by real-time PCR
[12] = tested on: Peritoneal macrophage cell; assay: Effect on TLR2 mRNA expression in C57BL/6 mouse CD11b(+) peritoneal macrophages at 20 uM preincubated for 30 mins before zymosan exposure for 6 hrs by real-time PCR
[13] = tested on: Peritoneal macrophage cell; assay: Inhibition of zymosan phagocytosis in C57BL/6 mouse CD11b(+) peritoneal macrophages at 20 uM preincubated before zymosan addition by flow cytometry; assay type: functional, cell-based; method in brief: as §1
Mus musculus = organism: Mus musculus; assay: Inhibition of zymosan-induced PI3K in C57BL/6 mouse CD11b(+) peritoneal macrophages assessed as reduction in AKT Ser473 phosphorylation at 20 uM preincubated for 15 mins before zymosan exposure for 30 mins by Western blot
Method in brief: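 CD11b+ peritoneal macrophages from male C57BL/6 mice (thioglycollate-elicited; cells pooled from twenty mice) were pretreated with 20 µM for 15 min, then given zymosan 200 µg/ml for 30 min. Western blot for phospho-Akt (Ser473) and total Akt. p-Akt was quantified by densitometry and expressed as fold change.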

## CCCOc1ccc(-c2cccc(C(=O)NCCCN3CCCCC3)c2)cc1
RAW264.7 [1]
  inhibition: Active

## CCCOc1ccc(-c2cccc(C(=O)NCCCN3CCOCC3)c2)cc1
RAW264.7 [1]
  inhibition: inactive

## CCCOc1ccc(-c2cccc(C(=O)NCCCN(CC)CC)c2)cc1
RAW264.7 [2]
  inhibition: Dose-dependent effect
[3]
  inhibition: Dose-dependent effect
RAW264.7 [4]
  Activity: Active
[5]
  Activity: Non-toxic
[6]
  Activity: inactive
RAW264.7 [7]
  Activity: Active
RAW264.7 [8]
  Activity: Non-toxic
[9]
  Activity: inactive
RAW264.7 [10]
  Activity: Active
[11]
  Activity: inactive
[12]
  Activity: inactive

## CCCOc1ccc(-c2cccc(C(=O)NCCCN(C)C)c2)cc1
RAW264.7 [1]
  inhibition: Active

## CCCNC(=O)c1cccc(-c2ccc(OCCC)cc2)c1
RAW264.7 [1]
  inhibition: Active

## O=c1cc(N2CCOCC2)oc2c(-c3ccccc3)cccc12
[13]
  inhibition: inactive
Mus musculus
  inhibition: Active

## CCCOc1ccc(-c2cccc(C(=O)NCCCN3CCCC3)c2)cc1
RAW264.7 [1]
  inhibition: Active

## CCCOc1ccc(-c2cccc(C(=O)NCCN(CC)CC)c2)cc1
RAW264.7 [1]
  inhibition: inactive
